Data as given in ChEMBL document CHEMBL1122203, “Potential tumor- or organ-imaging agents. 23. Sterol esters of iopanoic acid” (J Med Chem, 1982).

Legend:
Rattus norvegicus [1] = assay: Evaluated for distribution at 24 hours after intravenous administration in ovary of female Sprague Dawley rats; assay type: ADME, organism-based, Female gonad; conditions: in vivo
How it was run: (§1)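 Radioiodinated compound solubilized in Tween (2–3% clear solution) and given intravenously to adult female Sprague-Dawley rats, 200–250 g; 5–30 µCi per animal, 4–5 rats per group. Killed by exsanguination under ether anesthesia; organs blotted, adrenal cortex dissected from medulla, weighed samples gamma-counted (84% efficiency). Expressed as percent administered dose per gram tissue ± SEM.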

Rattus norvegicus [2] = assay: Evaluated for distribution at 0.5 hr after intravenous administration in thyroid of female Sprague Dawley rats; assay type: ADME, organism-based, Thyroid gland; conditions: in vivo; how it was run: as §1
[3] = Percent lipid extracted at 24 hours from adrenal cortex using CHCl3/CH3OH.; assay type: ADME, tissue-based
How it was run: (§2)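 Same iv dosing of radioiodinated ester in Tween to female Sprague-Dawley rats. At 0.5 or 24 h, plasma, adrenal cortex and liver were extracted with CHCl3/CH3OH. Radioactivity in the lipid extract was counted and reported as percent of tissue radioactivity extractable, ± SE.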

Rattus norvegicus [4] = assay: Evaluated for distribution at 0.5 hr after intravenous administration in blood of female Sprague Dawley rats; assay type: ADME, organism-based; conditions: in vivo; how it was run: as §1
[5] = Percent parent compound extracted at 0.5 hr from adrenal cortex using CHCl3/CH3OH.; assay type: ADME, tissue-based
How it was run: (§3)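 Lipid extracts from plasma, adrenal cortex and liver taken at 0.5 or 24 h after iv dosing were run on TLC beside unlabeled ester reference (iodine vapor). Eluents were petroleum ether/diethyl ether 7:2 for the cholesteryl ester and benzene/ethyl acetate 9:1 for the others, developed 14.5 cm. Plates were cut into 1-cm strips and counted; parent given as percent of extractable radioactivity.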

Rattus norvegicus [6] = assay: Evaluated for distribution at 24 hours after intravenous administration in thyroid of female Sprague Dawley rats; assay type: ADME, organism-based, Thyroid gland; conditions: in vivo; how it was run: as §1
[7] = Percent parent compound extracted at 0.5 hr from liver using CHCl3/CH3OH.; assay type: ADME, tissue-based; how it was run: as §3
[8] = Percent lipid extracted at 0.5 hr from adrenal […] using CHCl3/CH3OH.; assay type: ADME, tissue-based; how it was run: as §2
Rattus norvegicus [9] = assay: Evaluated for distribution at 0.5 hr after intravenous administration in ovary of female Sprague Dawley rats; assay type: ADME, organism-based, Female gonad; conditions: in vivo; how it was run: as §1
Rattus norvegicus [10] = assay: Evaluated for distribution at 0.5 hr after intravenous administration in liver of female Sprague Dawley rats; assay type: ADME, organism-based; conditions: in vivo; how it was run: as §1
[11] = Percent parent compound extracted at 24 hours from plasma using CHCl3/CH3OH.; assay type: ADME, cell-free; conditions: read-out: Extracted; how it was run: as §3
[12] = Percent parent compound extracted at 24 hours from liver using CHCl3/CH3OH.; assay type: ADME, tissue-based; how it was run: as §3
[13] = Percent lipid extracted at 0.5 hr from […] using CHCl3/CH3OH.; assay type: ADME, cell-free; how it was run: as §2
Rattus norvegicus [14] = assay: Evaluated for distribution at 0.5 hr after intravenous administration in adrenal cortex of female Sprague Dawley rats; assay type: ADME, organism-based; conditions: in vivo; how it was run: as §1
Rattus norvegicus [15] = assay: Evaluated for distribution at 24 hours after intravenous administration in blood of female Sprague Dawley rats; assay type: ADME, organism-based; conditions: in vivo; how it was run: as §1
[16] = Percent parent compound extracted at 0.5 hr from plasma using CHCl3/CH3OH.; assay type: ADME, cell-free; conditions: read-out: Extracted; how it was run: as §3
[17] = Percent lipid extracted at 24 hr from liver using CHCl3/CH3OH.; assay type: ADME, tissue-based; how it was run: as §2
Rattus norvegicus [18] = assay: Evaluated for distribution at 24 hours after intravenous administration in adrenal cortex of female Sprague Dawley rats; assay type: ADME, organism-based; conditions: in vivo; how it was run: as §1
Rattus norvegicus [19] = assay: Evaluated for distribution at 24 hours after intravenous administration in liver of female Sprague Dawley rats; assay type: ADME, organism-based; conditions: in vivo; how it was run: as §1
[20] = Percent lipid extracted at 0.5 hr from liver using CHCl3/CH3OH.; assay type: ADME, tissue-based; how it was run: as §2
[21] = Percent parent compound extracted at 24 hours from adrenal cortex using CHCl3/CH3OH.; assay type: ADME, tissue-based; how it was run: as §3
[22] = Percent lipid extracted at 24 hours from plasma using CHCl3/CH3OH.; assay type: ADME, cell-free; how it was run: as §2

`CCC(Cc1c(I)cc(I)c(N)c1I)C(=O)OC1CCC2(C)C(=CCC3C4CCC(=O)C4(C)CCC32)C1` (stereo unspecified) showed a Distribution (Rattus norvegicus [1]) of 1.205%, a Distribution (Rattus norvegicus [2]) of 1.392% and an Extracted [3] of 83.4%. The Distribution (Rattus norvegicus [4]) was 1.275%, the Extracted [5] was 83.4% and the Distribution (Rattus norvegicus [6]) was 143.74%. It also gave an Extracted [7] of 61.8%, an Extracted [8] of 85.5% and a Distribution (Rattus norvegicus [9]) of 1.886%. The Distribution (Rattus norvegicus [10]) was 3.612%, the remaining at 24 h [11] was 38% and the Extracted [12] was 42.5%. It also gave an Extracted [13] of 63.1%, a Distribution (Rattus norvegicus [14]) of 15.38% and a Distribution (Rattus norvegicus [15]) of 0.085%. It also gave a remaining at 0.5 h [16] of 64.2%, an Extracted [17] of 61.8% and a Distribution (Rattus norvegicus [18]) of 3.958%. The Distribution (Rattus norvegicus [19]) was 0.108%, the Extracted [20] was 81.5% and the Extracted [21] was 16.8%. The Extracted [22] was 64.2%.

Work on `CCC(Cc1c(I)cc(I)c(N)c1I)C(=O)OC1CCC2(C)C(=CCC3C2CCC2(C)C(C(C)CCCC(C)C)CCC32)C1` (stereo unspecified) yielded a Distribution (Rattus norvegicus [1]) of 24.542%, a Distribution (Rattus norvegicus [2]) of 0.868% and an Extracted [3] of 92.1%. It also gave a Distribution (Rattus norvegicus [4]) of 5.191%, an Extracted [5] of 96.9% and a Distribution (Rattus norvegicus [6]) of 3.571%. The Extracted [7] was 97.8%, the Extracted [8] was 83.1% and the Distribution (Rattus norvegicus [9]) was 5.161%. It also gave a Distribution (Rattus norvegicus [10]) of 4.035%, a remaining at 24 h [11] of 96.1% and an Extracted [12] of 97.8%. For the same compound, the Extracted [13] was 83.4%, the Distribution (Rattus norvegicus [14]) was 4.9% and the Distribution (Rattus norvegicus [15]) was 0.696%. For the same compound, the remaining at 0.5 h [16] was 96%, the Extracted [17] was 91.2% and the Distribution (Rattus norvegicus [18]) was 11.029%. The Distribution (Rattus norvegicus [19]) was 6.59%, the Extracted [20] was 87.2% and the Extracted [21] was 96.9%. The Extracted [22] was 85.8%.

Work on `CCC(Cc1c(I)cc(I)c(N)c1I)C(=O)OC1CCC2(C)C(=CCC3C2CCC2(C)C(C(C)=O)CCC32)C1` (stereo unspecified) yielded a Distribution (Rattus norvegicus [1]) of 1.085%, a Distribution (Rattus norvegicus [2]) of 0.945% and an Extracted [3] of 87.3%. The Distribution (Rattus norvegicus [4]) was 1.727%, the Extracted [5] was 92.1% and the Distribution (Rattus norvegicus [6]) was 156.7%. The Extracted [7] was 89.2%, the Extracted [8] was 89.5% and the Distribution (Rattus norvegicus [9]) was 2.126%. It also gave a Distribution (Rattus norvegicus [10]) of 5.214%, a remaining at 24 h [11] of 44.6% and an Extracted [12] of 69.1%. It also gave an Extracted [13] of 86.7%, a Distribution (Rattus norvegicus [14]) of 23.083% and a Distribution (Rattus norvegicus [15]) of 0.039%. The remaining at 0.5 h [16] was 91.9%, the Extracted [17] was 76.1% and the Distribution (Rattus norvegicus [18]) was 4.256%. The Distribution (Rattus norvegicus [19]) was 0.386%, the Extracted [20] was 87.6% and the Extracted [21] was 68.2%. The Extracted [22] was 60%.
